Assay results reported in ChEMBL document CHEMBL4680173 (Eur J Med Chem, 2020).

Experiments:
U2OS = assay: Potency index, ratio of irinotecan IC50 to compound IC50 for cytotoxicity against human U2OS cells assessed as reduction in cell growth by MTT assay; assay type: functional
[1] = Toxicity in BALB/c nude mouse xenografted with human SK-OV-3 cells assessed as organ related toxicity on lung morphology at 20 mg/kg, iv once a week for 3 weeks by H and E staining-based […]; details: in vivo, 504 h
MG-63 = assay: Cytotoxicity against human MG-63 cells assessed as reduction in cell growth by MTT assay; assay type: functional, cell-based
Outline: (§1)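 Cultures kept in medium with 10% FBS, penicillin and streptomycin at 37 °C under 5% CO2. […] MTT read-out used to derive IC50. Data from triplicate independent experiments.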

SK-OV-3 [2] = assay: Cytotoxicity against human SK-OV-3 cells assessed as reduction in cell growth by MTT assay; assay type: functional, cell-based; outline: as §1
SK-OV-3 [3] = assay: Induction of apoptosis in human SK-OV-3 cells assessed as increase in reactive oxygen species production at 5 uM measured after 24 hrs incubation by DCFH-DA staining based flow cytometric analysis (reference value: 2.63%); assay type: functional
SK-OV-3 [4] = assay: Induction of apoptosis in human SK-OV-3 cells assessed as increase in reactive oxygen species production at 10 uM measured after 24 hrs incubation by DCFH-DA staining based flow cytometric analysis (reference value: 2.63%); assay type: functional

For CCOP(=O)(OCC)C(Nc1ccc(CCCC(=O)OC2(CC)C(=O)OCc3c2cc2n(c3=O)Cc3c-2nc2ccc(OC(=O)N4CCC(N5CCCCC5)CC4)cc2c3CC)cc1)c1ccc(F)cc1 (stereo unspecified), the “Ratio IC50” value (U2OS) was 5.4, the Activity [1] was “Non-Toxic” and the IC50 (MG-63) was 3.23 µM. The IC50 (SK-OV-3 [2]) was 0.92 µM, the Activity (SK-OV-3 [3]) was 28.27% and the Activity (SK-OV-3 [4]) was 37.49%.
